Assay outcomes: PubChem, Johns Hopkins Ion Channel Center
TRPC6 inh = mouse TRPC6 channel inhibitors, primary screen, cell-based, HEK293, membrane potential dye; B-score at 10 µM; Short transient receptor potential channel 6 (Mus musculus), Q61143; 310,000 tested, 1.1% active; ACh-evoked depolarization; stronger effect = lower value; AID 2553, 2010;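 active = B-score under library mean minus 3 SD, initial fluorescence not abnormally high, positive integrated signal ratio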;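 note: B-score derived from integrated fluorescence ratio over the kinetic read; more negative B-score means stronger inhibition of depolarization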
TRPC4 inh = inhibitors of mouse TRPC4 channel, primary screen, Fluo4 calcium, HEK293 TRPC4beta/mu-opioid cells | Short transient receptor potential channel 4 (Mus musculus), Q9QUQ5 | DAMGO-evoked Fluo4 calcium flux; stronger effect = lower value | B-score at 10 µM | 300,000 tested, 0.39% active | AID 2247, 2010;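 active = B-score over 3 SD under the library average, no early fluorescence shift, positive overall ratio signal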
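material = TRPC4beta/mu-opioid receptor HEK293 cell line | probe or stimulus = sequential submaximal and maximal DAMGO stimulation | compound dosing = one concentration per compound | measured by = Fluo4 Ca2+ flux fluorescence | evaluation = integrated fluorescence ratio relative to baseline, converted to per-well B score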
TRPC4 potent = positive allosteric modulators of TRPC4, primary screen, cell-based, mouse TRPC4beta, HEK293 mu-opioid, Fluo-4 calcium; DAMGO EC20, Fluo-4 Ca2+ flux; stronger effect = higher value; B-score at 10 µM; 310,000 tested, 0.42% active; AID 2227, 2009;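 active = B-score of calcium response area above 5 SD of library B-scores, with initial fluorescence ratio within 5 SD of library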
TRPC4 agonist = activators of mouse TRPC4 channel, primary screen, Fluo4 calcium, HEK293 TRPC4beta/mu-opioid cells. Fluo4 calcium fluorescence; stronger effect = higher value. B-score at 10 µM. 310,000 tested, 0.49% active;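 active = B-score above 5 SD of library B-scores, and initial fluorescence ratio not above library mean plus 5 SD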;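 note: positive B-score marks a calcium rise read as TRPC4 activation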
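Material: HEK293 stable line with TRPC4beta plus mu-opioid receptor; technique: Fluo4 calcium-sensitive dye fluorescence, kinetic, 1 Hz baseline; timing: Fluo4 dye loading 45 min at room temperature, 110 s recording; controls: assay buffer as low control, maximal DAMGO as high control; read-out: integrated baseline-normalised fluorescence ratio, converted to per-well B score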
TRPC6 activator = mouse TRPC6 channel activators, primary screen, cell-based, HEK293, membrane potential dye. 310,000 tested, 0.13% active. HEK293-TRPC6 membrane potential dye fluorescence; stronger effect = higher value. B-score at 10 µM. AID 2550, 2010;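 active = B-score of the integrated fluorescence ratio above library mean plus 3 SD, and starting fluorescence ratio within library mean plus 5 SD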;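 note: higher score means more depolarization so channel activation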
Large screens that a line does not name were inactive. Hits are enriched below; roughly 2.3% of the tested compounds scored in any of these assays.

CC(NS(=O)(=O)c1cc2c3c(c1)CCC(=O)N3CCC2)c1ccccc1 (configuration not stated)	none
Cc1ccc(-n2cc(CNC(C)c3cnn(C)c3)c(-c3ccc(F)cc3)n2)cc1 (configuration not stated)	TRPC4 agonist 233
COc1ccc(F)cc1CN1CCN(C(=O)CCC(=O)Nc2nnc(C(C)C)s2)CC1	TRPC4 agonist 69
CCCN(CCC)CCCNC(=O)C1CCN(S(=O)(=O)c2cccc3nsnc23)CC1	TRPC4 agonist 134
OCCCCNCc1cc(Br)ccc1OCc1ccccc1F	TRPC4 inh -7
Nc1nc(Nc2ccc(Cl)cc2)c(NC=O)c(=O)[nH]1	none
COc1cccc(-c2nc(CS(=O)(=O)CC(=O)Nc3ccccc3Br)c(C)o2)c1	none
CCCCOc1ccc(Nc2cc(Cl)ccc2C(=O)O)cn1	TRPC4 inh -7
Cc1sc2nc(CSCC(=O)Nc3ccccc3C#N)[nH]c(=O)c2c1C	none
Cc1cc(-c2ccc(C)c(S(=O)(=O)NCCCN3CCCCCC3)c2)on1	TRPC4 potent 10
Cc1cc2[nH]c3ccccc3c2c(C)n1	TRPC4 inh -7
Cc1ccccc1N(C(=O)c1snc(C(N)=O)c1N)C(C(=O)NCc1ccccc1)c1ccc(O)cc1 (configuration not stated)	none
OCC1(CCc2ccccc2)CCN(Cc2cc(Cl)ccc2O)CC1	TRPC4 inh -7
CCN1/C(=C/c2ccc3cccc(C)c3[n+]2CC)Sc2ccccc21	TRPC4 inh -6, TRPC4 potent 15, TRPC4 agonist 335
O=C(O)CCC1c2cc3c4cc2OC2Oc5cc6c(cc51)C(CCC(=O)O)c1cc5c7cc1OC(O6)c1cc6cc(c1)Oc1cc(cc(C(=O)O)c1)Oc1cc8cc(c1)C(Oc1cc(c(cc1C5CCC(=O)O)C3CCC(=O)O)OC(O4)c1cc(cc(c1)Oc1cc(cc(C(=O)O)c1)O8)Oc1cc(cc(C(=O)O)c1)Oc1cc(cc2c1)Oc1cc(cc(C(=O)O)c1)O6)O7 (configuration not stated)	TRPC4 agonist 43, TRPC6 activator 186
CCn1c2ccccc2c2nnc(NN)nc21	TRPC4 potent 15, TRPC4 agonist 45
Cc1cc(C(=O)COc2cccnc2[N+](=O)[O-])c(C)n1Cc1cccs1	none
CCN1CCN(c2ccc(S(=O)(=O)N3CCCCC3)cc2NC(=O)COc2ccccc2)CC1	TRPC4 agonist 125
CCOC(=O)C1(CCOc2ccccc2)CCN(Cc2ccc(OC)cc2)CC1	TRPC4 agonist 94
Cn1c(/N=C/c2cccs2)nc2ccccc21	none
CCOC(=O)N1CCN(C(=O)/C(=C/c2ccc(Br)cc2)NC(=O)c2ccc(OC)cc2)CC1	none
C/C(=N\OC(=O)c1ccc(C)cc1)c1c(C)nc2cc(C)ccn12	none
CN(C1=C(N2CCCCC2)C(=O)c2ccccc2C1=O)c1ccccc1	TRPC6 inh -7.2
NC(=O)c1ccccc1NC(=O)c1ccccc1Cl	none
CCOc1cc(CNCc2cccs2)ccc1OCC(=O)NC(C)(C)C	TRPC4 inh -6
C=CCNCCCCOc1c(Cl)cc(C)cc1Br	TRPC4 agonist 57
Cc1ccc(-n2cc(CNCCc3cscn3)c(-c3ccc(F)cc3)n2)cc1	TRPC4 agonist 130
O=C(c1sc2ccccc2c1Cl)N(Cc1cccs1)C1CCS(=O)(=O)C1 (configuration not stated)	TRPC4 agonist 120
COC(CNc1nc(SC)nc2sc3c(c12)CCN(C)C3)OC	none
OCC1(CC2CCCCO2)CCN(Cc2nc3ccccc3[nH]2)CC1 (configuration not stated)	TRPC4 inh -8, TRPC4 agonist 110
COc1cc2nc(Nc3ccc(C)c(Cl)c3)nc(N)c2cc1OC	none
N#Cc1c(-c2ccccc2)nc(SCC(=O)NC2CCCCC2)[nH]c1=O	none
Cc1cc(NC(=O)c2cc(C3CC3)on2)no1	none
Cc1ccc(-c2nnn(CC(=O)N(CCO)C(C(=O)NC3CCCC3)c3ccc(F)cc3)n2)o1 (configuration not stated)	none
